13 compounds from ChEMBL document CHEMBL1933038 (Bioorg Med Chem Lett, 2012) can be followed below.

The target in data set [1] is T1, Histamine H4 receptor (Homo sapiens, UniProt Q9H3N8). Nature of the data set: Displacement of [3H]histamine from human H4 receptor expressed in HEK cell membranes. Further details: species or system HEK293. On the technique in general: In a radioligand displacement assay an active substance lowers the binding of a labelled ligand.
The target in data set [2] is Histamine H3 receptor (Rattus norvegicus, UniProt Q9QYN8). Nature of the data set: Displacement of [3H]histamine from rat H3R.
Sequence of Histamine H3 receptor (Rattus norvegicus, UniProt Q9QYN8) (Q9QYN8 whole entry): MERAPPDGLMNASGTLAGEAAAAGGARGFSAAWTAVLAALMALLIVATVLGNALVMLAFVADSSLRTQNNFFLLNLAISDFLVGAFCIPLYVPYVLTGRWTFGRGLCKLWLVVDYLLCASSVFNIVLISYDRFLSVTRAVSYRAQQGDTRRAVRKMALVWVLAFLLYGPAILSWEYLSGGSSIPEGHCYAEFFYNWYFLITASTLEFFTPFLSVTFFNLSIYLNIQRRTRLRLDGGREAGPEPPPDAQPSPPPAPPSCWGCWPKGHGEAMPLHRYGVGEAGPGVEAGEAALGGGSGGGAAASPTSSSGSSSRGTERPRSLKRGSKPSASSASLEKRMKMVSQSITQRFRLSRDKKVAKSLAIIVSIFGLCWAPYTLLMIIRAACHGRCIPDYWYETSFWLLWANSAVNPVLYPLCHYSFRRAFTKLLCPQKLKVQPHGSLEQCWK
Data set [3] concerns the target Histamine H4 receptor (Rattus norvegicus, UniProt Q91ZY1). Put plainly: Displacement of [3H]histamine from rat H4R.
The nature of data set [4]: Half life in mouse. In kind it is ADME, organism-based. To be noted: in vivo.
For data set [5], the target named is T2, Histamine H4 receptor (Mus musculus, UniProt Q91ZY2).
T2 sequence (Q91ZY2 whole entry): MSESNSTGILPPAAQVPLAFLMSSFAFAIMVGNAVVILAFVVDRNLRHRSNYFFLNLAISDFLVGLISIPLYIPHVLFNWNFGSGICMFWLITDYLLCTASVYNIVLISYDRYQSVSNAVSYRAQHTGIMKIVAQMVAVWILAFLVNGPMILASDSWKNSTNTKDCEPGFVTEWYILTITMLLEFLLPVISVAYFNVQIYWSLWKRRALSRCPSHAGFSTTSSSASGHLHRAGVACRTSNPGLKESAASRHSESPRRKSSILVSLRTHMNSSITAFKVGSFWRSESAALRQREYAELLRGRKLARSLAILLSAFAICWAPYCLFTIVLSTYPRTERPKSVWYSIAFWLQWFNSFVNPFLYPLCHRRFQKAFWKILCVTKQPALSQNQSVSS
Put plainly: Displacement of [3H]histamine from mouse H4R.

Data set [6] is described as follows: Oral bioavailability in mouse. In kind it is ADME, organism-based. As to conditions: in vivo.
Data set [7] can be described thus: Metabolic stability in rat liver microsomes assessed as compound remaining after 60 mins. It counts as ADME, Microsome. As to conditions: read-out: Stability. The essentials:
(§1)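 Liver microsomes (human, mouse or rat) incubated with compound for 60 min. Read-out is percentage of parent compound remaining; assay carried out by a contract laboratory.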
(Liver microsomes are a subcellular fraction often used to study metabolism.)

A short description of data set [8]: Metabolic stability in mouse liver microsomes assessed as compound remaining after 60 mins. To be noted: read-out: Stability. It counts as ADME, Microsome. The essentials: as §1
A short description of data set [9]: Metabolic stability in human liver microsomes assessed as compound remaining after 60 mins. In kind it is ADME, Microsome. To be noted: read-out: Stability. The method, boiled down: as §1
Data set [10] has as its target Histamine H3 receptor (Mus musculus, UniProt P58406). Nature of the data set: Displacement of [3H]histamine from mouse H3R.
Data set [11] addresses T1, Histamine H4 receptor.
For data set [12], the target named is Histamine H1 receptor (Rattus norvegicus, UniProt P31390). Nature of the data set: Displacement of [3H]histamine from rat H1R.
Sequence of Histamine H1 receptor (Rattus norvegicus, UniProt P31390) (P31390 whole entry): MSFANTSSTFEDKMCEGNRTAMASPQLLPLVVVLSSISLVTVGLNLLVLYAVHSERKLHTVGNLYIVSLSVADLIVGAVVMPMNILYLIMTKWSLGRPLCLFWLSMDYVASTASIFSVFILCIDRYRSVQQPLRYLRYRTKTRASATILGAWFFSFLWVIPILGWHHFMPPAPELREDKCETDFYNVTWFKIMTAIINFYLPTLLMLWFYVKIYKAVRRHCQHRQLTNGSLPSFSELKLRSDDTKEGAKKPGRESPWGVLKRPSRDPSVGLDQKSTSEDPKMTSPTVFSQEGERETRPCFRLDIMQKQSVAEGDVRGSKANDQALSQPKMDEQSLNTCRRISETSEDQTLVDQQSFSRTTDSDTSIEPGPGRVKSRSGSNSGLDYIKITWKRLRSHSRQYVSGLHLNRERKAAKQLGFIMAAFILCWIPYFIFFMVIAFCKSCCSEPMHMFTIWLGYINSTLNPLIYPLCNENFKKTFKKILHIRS
The target in data set [13] is Histamine H1 receptor (Homo sapiens, UniProt P35367). Put plainly: Displacement of [3H]histamine from human H1 receptor expressed in HEK cell membranes. Further details: species or system HEK293.
Sequence of Histamine H1 receptor (Homo sapiens, UniProt P35367) (P35367 whole entry): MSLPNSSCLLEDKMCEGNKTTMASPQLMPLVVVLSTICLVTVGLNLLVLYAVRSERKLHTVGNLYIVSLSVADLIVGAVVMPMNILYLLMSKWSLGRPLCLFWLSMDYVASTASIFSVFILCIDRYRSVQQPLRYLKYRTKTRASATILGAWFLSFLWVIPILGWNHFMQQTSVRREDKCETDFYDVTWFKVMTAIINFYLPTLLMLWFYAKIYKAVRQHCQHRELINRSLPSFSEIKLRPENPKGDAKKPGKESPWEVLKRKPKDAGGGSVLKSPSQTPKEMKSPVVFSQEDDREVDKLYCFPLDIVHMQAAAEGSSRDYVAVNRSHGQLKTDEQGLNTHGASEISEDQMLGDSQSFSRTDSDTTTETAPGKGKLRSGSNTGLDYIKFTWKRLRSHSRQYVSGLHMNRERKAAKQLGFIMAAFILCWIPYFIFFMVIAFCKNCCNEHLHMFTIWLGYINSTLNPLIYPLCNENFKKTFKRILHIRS
For data set [14], the target named is T1, Histamine H4 receptor. Nature of the data set: Antagonist activity at human H4 receptor expressed in HEK293T cells assessed as inhibition of histamine-induced [35S]GTPgammaS binding. It counts as functional, cell-based, HEK-293T. In general terms: Binding of GTPγS marks nucleotide exchange on a G protein.
Data set [15] deals with Histamine H3 receptor (Homo sapiens, UniProt Q9Y5N1). Put plainly: Displacement of [3H]histamine from human H3 receptor expressed in HEK cell membranes. Set-up: species or system HEK293.
Sequence of Histamine H3 receptor (Homo sapiens, UniProt Q9Y5N1) (Q9Y5N1 whole entry): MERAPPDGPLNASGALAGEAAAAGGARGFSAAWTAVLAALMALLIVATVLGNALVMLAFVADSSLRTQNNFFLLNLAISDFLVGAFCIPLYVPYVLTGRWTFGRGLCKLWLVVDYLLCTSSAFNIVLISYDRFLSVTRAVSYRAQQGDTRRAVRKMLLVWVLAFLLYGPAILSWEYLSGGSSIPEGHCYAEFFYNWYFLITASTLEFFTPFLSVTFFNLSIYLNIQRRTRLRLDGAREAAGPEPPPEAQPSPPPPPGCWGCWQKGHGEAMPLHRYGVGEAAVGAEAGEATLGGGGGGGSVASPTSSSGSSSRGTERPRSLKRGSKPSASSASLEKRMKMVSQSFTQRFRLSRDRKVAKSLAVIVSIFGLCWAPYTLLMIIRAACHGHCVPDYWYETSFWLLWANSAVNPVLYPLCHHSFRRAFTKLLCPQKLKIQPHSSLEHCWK
Data set [16] deals with Histamine H2 receptor (Homo sapiens) (UniProt P25021). Put plainly: Displacement of cimetidine from H2 receptor at 10 uM. The essentials: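 Single test concentration of 10 μM, run in duplicate. Result given as percentage displacement of cimetidine binding at the H2 receptor; assay carried out by a contract laboratory.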
Sequence of Histamine H2 receptor (Homo sapiens) (P25021 whole entry): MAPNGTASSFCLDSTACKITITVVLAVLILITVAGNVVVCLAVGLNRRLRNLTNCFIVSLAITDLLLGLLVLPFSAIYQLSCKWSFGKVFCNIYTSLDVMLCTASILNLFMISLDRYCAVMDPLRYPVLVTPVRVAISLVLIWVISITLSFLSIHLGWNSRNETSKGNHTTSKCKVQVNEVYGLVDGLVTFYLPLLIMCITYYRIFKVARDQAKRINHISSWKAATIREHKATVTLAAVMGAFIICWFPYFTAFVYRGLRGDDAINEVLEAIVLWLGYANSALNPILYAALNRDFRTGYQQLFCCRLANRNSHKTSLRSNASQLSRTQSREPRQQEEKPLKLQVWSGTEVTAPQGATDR

T1 sequence (Q9H3N8 whole entry): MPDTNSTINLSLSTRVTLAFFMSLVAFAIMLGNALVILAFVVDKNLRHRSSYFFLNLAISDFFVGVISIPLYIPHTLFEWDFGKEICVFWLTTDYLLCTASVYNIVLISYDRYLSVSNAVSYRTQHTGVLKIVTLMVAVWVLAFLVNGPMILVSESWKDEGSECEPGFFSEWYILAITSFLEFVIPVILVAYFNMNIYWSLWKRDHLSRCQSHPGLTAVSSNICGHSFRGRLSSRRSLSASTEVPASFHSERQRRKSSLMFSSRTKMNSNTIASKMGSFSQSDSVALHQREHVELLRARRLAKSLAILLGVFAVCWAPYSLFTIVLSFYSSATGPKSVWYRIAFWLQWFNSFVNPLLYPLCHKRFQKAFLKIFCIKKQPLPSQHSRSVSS
Sequence of Histamine H3 receptor (Mus musculus, UniProt P58406) (P58406 whole entry): as the sequence (Q9QYN8 whole entry) above, with T15A, A286T, A290G, R387H, I389V counted along it
Sequence of Histamine H4 receptor (Rattus norvegicus, UniProt Q91ZY1) (Q91ZY1 whole entry): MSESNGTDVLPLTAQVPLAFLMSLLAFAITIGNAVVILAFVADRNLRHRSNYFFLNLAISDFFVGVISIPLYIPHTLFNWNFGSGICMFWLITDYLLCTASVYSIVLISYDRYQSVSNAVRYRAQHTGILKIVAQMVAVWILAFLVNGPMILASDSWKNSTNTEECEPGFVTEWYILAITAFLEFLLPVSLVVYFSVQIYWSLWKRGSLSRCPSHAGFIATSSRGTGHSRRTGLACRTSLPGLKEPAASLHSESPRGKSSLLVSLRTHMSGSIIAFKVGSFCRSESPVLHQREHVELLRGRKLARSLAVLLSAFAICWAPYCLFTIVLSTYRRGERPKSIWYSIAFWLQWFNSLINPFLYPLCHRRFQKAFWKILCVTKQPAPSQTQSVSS

As to `CN1CCN(c2nc3cc(Cl)c(Cl)cc3[nH]c2=O)CC1`, in [1], the Ki was 6 nM.

As to `Nc1nc(N2CCNCC2)c2ccc(-c3ccco3)cc2n1`, the Ki in data set [2] is 2560 nM; in data set [3] it was 174 nM; in data set [5], 23 nM; in [10] it was 1070 nM; in [12] it was 3.6 µM; in [1], 16 nM. The Ki in [13] was found to be 10.5 µM; in [14], 7 nM. Moreover, the half-life in [4] is 412 min. This compound came in with a bioavailability in data set [6] of 47%. Also, the remaining at 1 h in [7] is 83%; in [8], 80%; in data set [9], 96%. The compound further yielded a T1/2 in [11] of 4.1 min. For the same compound, the IC50 in data set [14] is 106 nM.

Consider `CN1CCN(c2ncnc3ccccc23)CC1`, for which the Ki in [1] was 328 nM.

Regarding `CC(=O)c1cccc(-c2ccc3c(N4CCN(C)CC4)nc(N)nc3c2)c1`, the Ki in [1] was found to be 15 nM.

`CN1CCN(c2ccnc(N)n2)CC1` yielded a Ki in data set [1] of 31 nM.

Take `CN1CCN(c2nc(N)nc3cc(-c4ccco4)ccc23)CC1`: the Ki in [15] came out at 98 nM; in data set [1], 5 nM; in data set [13] it was 6.42 µM; in [14] it was 5 nM. This compound also displayed an Activity in [16] of 51%. Besides, the IC50 in [14] is 83 nM.

With `Cc1ccc2nc(N)nc(N3CCN(C)CC3)c2c1`, the Ki in [1] turned out to be 649 nM.

`CN1CCN(c2nc(N)nc3ccccc23)CC1` showed a Ki in data set [1] of 32 nM.

In the case of `CN1CCN(c2nc(N)nc3cc(-c4ccsc4)ccc23)CC1`, the Ki in data set [15] worked out at 63 nM; in data set [1], 4 nM; in data set [13], 2.8 µM; in data set [14], 3 nM. Moreover, the Activity in data set [16] is 74%. The IC50 in data set [14] was 46 nM.

`CC(=O)c1cccc(-c2cccc3c(N4CCN(C)CC4)nc(N)nc23)c1`: affinity in [1] was put at a Ki of 676 nM.

For `CN1CCN(c2nc(N)nc3cc(-c4ccoc4)ccc23)CC1`, the Ki in data set [15] was found to be 188 nM; in data set [13] it was 7.37 µM; in data set [14] it was 4 nM. In [16], this compound registered an Activity of 54%. Further, the IC50 in data set [14] was 47 nM.

`Nc1nc2c(c(N3CCNCC3)n1)CCC1=C2[C@H]2CCCC[C@H]2O1` came in with a Ki in [1] of 6 nM.

Regarding `CN1CCN(C(=O)c2nc3ccc(Cl)cc3[nH]2)CC1`, the T1/2 in [11] was 25.6 min.

One may read the Ki as a dissociation constant, usually derived from enzyme kinetics or from competition with a known ligand. The half-life is how long it takes for the measured level to halve. A high value points to slow decline. In general, bioavailability refers to dose-corrected exposure relative to a reference, in per cent. Low readings indicate little systemic uptake, high ones much systemic uptake. As usually defined, the IC50 is the concentration that inhibits the measured activity by half.
